We go through 12 compounds from ChEMBL document CHEMBL1144435, “Effects of positional and geometrical isomerism on the biological activity of some novel oxazolidinones” (2005).

The test system of test [1] is Enterococcus faecalis. Briefly: In vitro minimum inhibitory concentration against vancomycin-resistant Enterococcus faecalis NCTC 12201. It counts as functional. The essentials: (§1)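 Broth microdilution per NCCLS guidelines. Doubling dilutions from 32-1 µg/mL in Mueller Hinton medium. Final inoculum 1-5 × 10^5 cfu/mL. Plates incubated overnight in ambient air at 35 °C. Linezolid and streptomycin run as controls.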

For the next test, the system named is Enterococcus faecium. Nature of the test: In vitro minimum inhibitory concentration against vancomycin-resistant Enterococcus faecium NCTC 12202. The class given is functional. The method, boiled down:
as §1

The subject of test [2] is Staphylococcus aureus. Nature of the test: In vitro minimum inhibitory concentration of compound against Staphylococcus aureus ATCC 49951 (Smith). The class given is functional. The essentials: as §1
Test [3] deals with Mycolicibacterium smegmatis. Briefly: In vitro minimum inhibitory concentration of compound against Mycobacterium smegmatis MTCC 006. The class given is functional.
The subject of test [4] is Staphylococcus aureus. Briefly: In vitro minimum inhibitory concentration of compound against Methicillin-sensitive Staphylococcus aureus ATCC 29213. The class given is functional. The essentials: as §1
In test [5] the test system is Enterococcus faecalis. Nature of the test: In vitro minimum inhibitory concentration against Enterococcus faecalis ATCC 29212. The class given is functional. The essentials: as §1
Test [6] concerns Staphylococcus aureus. Briefly: In vitro minimum inhibitory concentration of compound against Methicillin-resistant Staphylococcus aureus ATCC 33591.

Values after ≈ are worked out from the molar mass of the structure shown. A value given as a limit tells only on which side of the number the result lay.

For `CC(=O)NC[C@H]1CN(c2ccc(/C=C(\C#N)c3nc4ccccc4s3)cc2)C(=O)O1`, the MIC (against Enterococcus faecalis [1]; in the test with Enterococcus faecium; in the test with Staphylococcus aureus [2]; in test [3]; against Staphylococcus aureus [4]; in the test on Enterococcus faecalis [5]) was > 32 µg/mL throughout.
Take `C/C(S)=N/C[C@H]1CN(c2ccc(/C=C(\C#N)n3nc4ccccc4n3)cc2)C(=O)O1`: the MIC with Enterococcus faecalis [1] was 4 µg/mL (≈ 9.56 µM); in the test on Enterococcus faecium it was 4 µg/mL (≈ 9.56 µM); with Staphylococcus aureus [6] it was 2 µg/mL (≈ 4.78 µM); with Staphylococcus aureus [2], 2 µg/mL (≈ 4.78 µM); in test [3] it was > 32 µg/mL; in the test on Staphylococcus aureus [4], 2 µg/mL (≈ 4.78 µM). Moreover, inhibition of growth in the test on Enterococcus faecalis [5] (MIC) required 4 µg/mL (≈ 9.56 µM).
Turning to `CC(=O)NC[C@H]1CN(c2ccc(/C=C(\C#N)n3nnc4ccccc43)cc2)C(=O)O1`, the minimum inhibitory concentration (MIC) in the test with Enterococcus faecalis [1] was 32 µg/mL (≈ 79.5 µM); against Enterococcus faecium, 32 µg/mL (≈ 79.5 µM); against Staphylococcus aureus [6], 16 µg/mL (≈ 39.8 µM); in the test with Staphylococcus aureus [2] it was 16 µg/mL (≈ 39.8 µM); in test [3] it was > 32 µg/mL; in the test with Staphylococcus aureus [4] it was 16 µg/mL (≈ 39.8 µM). In the test on Enterococcus faecalis [5], this compound had an MIC of 32 µg/mL (≈ 79.5 µM).
For `CC(=O)NC[C@H]1CN(c2ccc(/C=C(\C#N)n3nc4ccccc4n3)c(F)c2)C(=O)O1`, the minimum inhibitory concentration (MIC) with Enterococcus faecalis [1] is 32 µg/mL (≈ 76.1 µM); against Enterococcus faecium it was 32 µg/mL (≈ 76.1 µM); against Staphylococcus aureus [6] it was 16 µg/mL (≈ 38.1 µM); in the test with Staphylococcus aureus [2] it was 16 µg/mL (≈ 38.1 µM); in test [3], > 32 µg/mL; in the test with Staphylococcus aureus [4], 8 µg/mL (≈ 19 µM). The compound also came in with an MIC in the test with Enterococcus faecalis [5] of 32 µg/mL (≈ 76.1 µM).
With `CN[C@@H]1[C@H](O[C@H]2[C@H](O[C@H]3[C@H](O)[C@@H](O)[C@H](N=C(N)N)[C@@H](O)[C@@H]3N=C(N)N)O[C@@H](C)[C@]2(O)C=O)O[C@@H](CO)[C@H](O)[C@H]1O` [STREPTOMYCIN], the minimum inhibitory concentration (MIC) with Enterococcus faecalis [1] is > 32 µg/mL; with Enterococcus faecium it was 32 µg/mL (≈ 55 µM); with Staphylococcus aureus [6], > 32 µg/mL; in the test with Staphylococcus aureus [2], 2 µg/mL (≈ 3.44 µM); in test [3], 0.5 µg/mL (≈ 0.86 µM); in the test with Staphylococcus aureus [4] it was 4 µg/mL (≈ 6.88 µM). Also, in the test on Enterococcus faecalis [5], the minimal inhibitory concentration (MIC) is > 32 µg/mL.
Take `CC(=O)NC[C@H]1CN(c2ccc(/C=C(\C#N)n3nc4ccccc4n3)cc2)C(=O)O1`: the minimum inhibitory concentration (MIC) against Enterococcus faecalis [1] is 8 µg/mL (≈ 19.9 µM); in the test with Enterococcus faecium, 8 µg/mL (≈ 19.9 µM); against Staphylococcus aureus [6], 8 µg/mL (≈ 19.9 µM); against Staphylococcus aureus [2], 8 µg/mL (≈ 19.9 µM); in test [3], > 32 µg/mL; against Staphylococcus aureus [4], 8 µg/mL (≈ 19.9 µM). Also, the MIC in the test with Enterococcus faecalis [5] came to 8 µg/mL (≈ 19.9 µM).
With `CC(=O)NC[C@H]1CN(c2ccc(/C=C(\C#N)c3nc4ccccc4[nH]3)cc2)C(=O)O1`, the MIC (in the test on Enterococcus faecalis [1]; in the test on Enterococcus faecium; in the test with Staphylococcus aureus [2]; in test [3]; with Staphylococcus aureus [4]; against Enterococcus faecalis [5]) was > 32 µg/mL throughout.
Regarding `CC(=O)NC[C@H]1CN(c2ccc(/C=C(\C#N)n3cnc4ccccc43)cc2)C(=O)O1`, the MIC with Enterococcus faecalis [1] is 32 µg/mL (≈ 79.7 µM); in the test on Enterococcus faecium, 32 µg/mL (≈ 79.7 µM); against Staphylococcus aureus [6], 16 µg/mL (≈ 39.9 µM); in the test with Staphylococcus aureus [2] it was 16 µg/mL (≈ 39.9 µM); in test [3], > 32 µg/mL; in the test on Staphylococcus aureus [4], 16 µg/mL (≈ 39.9 µM). In the test on Enterococcus faecalis [5], this compound showed an MIC of 32 µg/mL (≈ 79.7 µM).
Turning to `CC(=O)NC[C@H]1CN(c2ccc(/C=C(/C#N)n3nnc4ccccc43)cc2)C(=O)O1`, the minimum inhibitory concentration (MIC) (against Enterococcus faecalis [1]; in the test with Enterococcus faecium; in the test on Staphylococcus aureus [6]; in the test on Staphylococcus aureus [2]; in test [3]; with Staphylococcus aureus [4]) was > 32 µg/mL in each case. In addition, the MIC with Enterococcus faecalis [5] was > 32 µg/mL.
As to `CC(=O)NC[C@H]1CN(c2ccc(N3CCOCC3)c(F)c2)C(=O)O1` [LINEZOLID], the minimum inhibitory concentration (MIC) (against Enterococcus faecium; in test [3]) was 2 µg/mL (≈ 5.93 µM) in each case.
In the case of `CC(=O)NC[C@H]1CN(c2ccc(/C=C(\C#N)c3nc4ccccc4n3C)cc2)C(=O)O1`, the minimum inhibitory concentration (MIC) (in the test on Enterococcus faecalis [1]; in the test on Enterococcus faecium; against Staphylococcus aureus [2]; in test [3]; in the test with Staphylococcus aureus [4]; with Enterococcus faecalis [5]) was > 32 µg/mL throughout.
With `CC(=O)NC[C@H]1CN(c2ccc(/C=C(\C#N)c3nc4ccccc4o3)cc2)C(=O)O1`, the MIC (in the test with Enterococcus faecalis [1]; against Enterococcus faecium; against Staphylococcus aureus [2]; in test [3]; with Staphylococcus aureus [4]; in the test with Enterococcus faecalis [5]) was > 32 µg/mL throughout.
